Some results are limits rather than exact numbers.

For assay [1], the species on record is Rattus norvegicus. The assay is described as follows: Inhibition of amylase release stimulated by CCK-8 (0.1 nM) in dispersed rat pancreatic acini. Format: functional. Summed up: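 Acini prepared by collagenase digestion (two 6-min incubations, 37 °C) in HEPES buffer pH 7.4, then suspended in buffer with theophylline, SBTI and BSA. Incubated 30 min at 37 °C under O2 with shaking, CCK-8 0.1 nM plus increasing compound levels. Released amylase taken as percent of acinar content; inhibition computed relative to vehicle and CCK-8 alone. Three to six experiments, in duplicate.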

For assay [2], the target named is T1, Gastrin/cholecystokinin type B receptor (Rattus norvegicus, UniProt P30553).
T1 sequence (P30553 whole entry): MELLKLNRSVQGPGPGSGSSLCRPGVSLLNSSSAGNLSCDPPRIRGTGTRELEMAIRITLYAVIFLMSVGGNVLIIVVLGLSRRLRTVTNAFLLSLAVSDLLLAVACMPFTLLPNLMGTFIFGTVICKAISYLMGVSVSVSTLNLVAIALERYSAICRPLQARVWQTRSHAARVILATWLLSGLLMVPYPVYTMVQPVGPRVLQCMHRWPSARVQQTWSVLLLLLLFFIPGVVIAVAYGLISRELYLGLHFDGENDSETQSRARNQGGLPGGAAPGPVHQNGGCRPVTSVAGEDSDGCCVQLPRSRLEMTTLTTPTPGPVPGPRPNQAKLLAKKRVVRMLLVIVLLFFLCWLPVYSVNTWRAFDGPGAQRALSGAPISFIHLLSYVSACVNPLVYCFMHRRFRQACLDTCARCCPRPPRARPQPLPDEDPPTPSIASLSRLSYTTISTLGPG
The assay is described as follows: Inhibition of [3H]pCCK-8 binding to cholecystokinin type B receptor of rat cerebral cortex. The class given is tissue-based.

For assay [3], the target named is T2, Cholecystokinin receptor type A (Rattus norvegicus, UniProt P30551).
T2 sequence (P30551 whole entry): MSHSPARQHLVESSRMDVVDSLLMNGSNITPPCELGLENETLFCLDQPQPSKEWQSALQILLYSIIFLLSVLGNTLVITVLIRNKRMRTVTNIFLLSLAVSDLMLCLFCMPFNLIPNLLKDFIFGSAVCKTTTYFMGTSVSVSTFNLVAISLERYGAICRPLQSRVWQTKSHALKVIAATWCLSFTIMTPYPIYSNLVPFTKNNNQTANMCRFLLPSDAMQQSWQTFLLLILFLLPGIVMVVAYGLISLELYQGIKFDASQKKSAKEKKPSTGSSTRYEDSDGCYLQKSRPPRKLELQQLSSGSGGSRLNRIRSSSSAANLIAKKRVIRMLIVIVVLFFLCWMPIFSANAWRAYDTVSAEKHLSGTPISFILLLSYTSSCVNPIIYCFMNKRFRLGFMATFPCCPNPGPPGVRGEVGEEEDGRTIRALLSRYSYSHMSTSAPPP
The experiment in a line: Inhibition of [3H]pCCK-8 binding to cholecystokinin type A receptor of rat pancreas. Put shortly: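 Rat pancreas homogenized in Pipes-HCl pH 6.5 with 30 mM MgCl2, centrifuged twice at 50000g, 4 °C. Membranes (0.2 mg protein/tube) incubated with 0.5 nM [3H]pCCK-8 plus bacitracin and SBTI (0.2 mg/mL each), 120 min, 25 °C. Seven test concentrations in triplicate; mean of at least three experiments.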

The target in assay [4] is T1, Gastrin/cholecystokinin type B receptor. The assay is described as follows: Inhibition of [3H]pCCK-8 specific binding to cholecystokinin type B receptor in rat cerebral cortex. The class given is tissue-based. Summed up: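 Rat cerebral cortex homogenized in 50 mM Tris-HCl pH 7.4 with 5 mM MgCl2, centrifuged twice at 100000g, 4 °C. Membranes (0.45 mg protein/tube) incubated with 1 nM [3H]pCCK-8 and bacitracin 0.2 mg/mL, 60 min, 25 °C. Nonspecific binding defined by 1 µM CCK-8. Seven test concentrations in triplicate; at least three experiments.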

Broadly, the IC50 is the concentration that gives 50% inhibition. Low values mean inhibition by little substance, high ones a need for much substance. `CC(C)(C)OC(=O)N[C@@H](Cc1c[nH]c2ccccc12)C(=O)N[C@H]1CCCN2C(=O)N(Cc3ccccc3)C(=O)C[C@H]12` yielded an IC50 in assay [1] of 77 nM.
`CC(C)(C)OC(=O)N[C@@H](Cc1c[nH]c2ccccc12)C(=O)N[C@H]1CCCN2C(=O)N(Cc3ccccc3)C(=S)C[C@H]12`: the IC50 in assay [2] was > 10000 nM; in assay [1] it was 23 nM.
As for `CC(C)(C)OC(=O)N[C@@H](Cc1c[nH]c2ccccc12)C(=O)N[C@@H]1CCCN2CN(Cc3ccccc3)CC[C@@H]12`, the IC50 was > 10000 nM in assay [2] and > 1000 nM in assay [3].
In the case of `CC(C)(C)OC(=O)N[C@@H](Cc1c[nH]c2ccccc12)C(=O)N[C@H]1CCCN2CN(Cc3ccccc3)C(=O)C[C@H]12`, the IC50 is > 10000 nM in assay [2] and > 1000 nM in assay [3].
Take `CC(C)(C)OC(=O)N[C@@H](Cc1c[nH]c2ccccc12)C(=O)N[C@H]1CCCN2C(=S)N(Cc3ccccc3)C(=S)C[C@H]12`: the IC50 is > 10000 nM in assay [2] and 900 nM in assay [3].
In the case of `CC(C)(C)OC(=O)N[C@@H](Cc1c[nH]c2ccccc12)C(=O)N[C@@H]1CCCN2C(=S)N(Cc3ccccc3)C(=S)C[C@@H]12`, the IC50 in assay [2] is > 10000 nM; in assay [3] it was 1.34 nM; in assay [1], 62 nM.
As to `CC(C)(C)OC(=O)N[C@@H](Cc1c[nH]c2ccccc12)C(=O)N[C@@H]1CCCN2CN(Cc3ccccc3)C(=O)C[C@@H]12`, the IC50 in assay [2] was > 10000 nM; in assay [3] it was > 1000 nM.
Take `CC(C)(C)OC(=O)N[C@@H](Cc1c[nH]c2ccccc12)C(=O)N[C@@H]1CCCN2C(=O)N(Cc3ccccc3)C(=S)C[C@@H]12`: the IC50 in assay [2] is > 10000 nM; in assay [3] it was 2.83 nM; in assay [1], 4.3 nM.
As to `CO[C@@H]1C[C@H]2[C@H](NC(=O)[C@H](Cc3c[nH]c4ccccc34)NC(=O)OC(C)(C)C)CCCN2C(=O)N1Cc1ccccc1`, the IC50 in assay [2] was > 10000 nM; in assay [3], 370 nM.
Consider `CC(C)(C)OC(=O)N[C@@H](Cc1c[nH]c2ccccc12)C(=O)N[C@@H]1CCCN2C(=O)N(Cc3ccccc3)CC[C@@H]12`, for which the IC50 in assay [2] is > 10000 nM; in assay [3], > 1000 nM.
On to `CC(C)(C)OC(=O)N[C@@H](Cc1c[nH]c2ccccc12)C(=O)N[C@@H]1CCCN2C(=S)N(Cc3ccccc3)C(=O)C[C@@H]12`, for which the results for the IC50 in assay [2], in assay [3] and in assay [1] were > 10000 nM, 0.09 nM and 33 nM, respectively.
Turning to `CC(C)(C)OC(=O)N[C@@H](Cc1c[nH]c2ccccc12)C(=O)N[C@H]1CCCN2C(=S)N(Cc3ccccc3)C(=O)C[C@H]12`, the IC50 in assay [2] was > 10000 nM; in assay [3], 825 nM.
In the case of `CC(C)(C)OC(=O)N[C@@H](Cc1c[nH]c2ccccc12)C(=O)N[C@@H]1CCCN2C(=O)N(Cc3ccccc3)C(=O)C[C@@H]12` [IQM-95333], the IC50 in assay [4] is > 10000 nM; in assay [1] it was 0.64 nM.
